According to ChEMBL document CHEMBL4033790, “Design and Synthesis of Novel Deuterated Ligands Functionally Selective for the γ-Aminobutyric Acid Type A Receptor (GABAAR) α6 Subtype with Improved Metabolic Stability and Enhanced Bioavailability” (J Med Chem, 2018):
Active and inactive are the calls of the source. The rule behind the calls is not given here.

Tests used:
[1] = Drug metabolism in human liver microsomes assessed as CYP450 mediated-O-demethylated 7-hydroxy-2-[4-(trideuteriomethoxy)phenyl]-5H-pyrazolo[4,3-c]quinolin-3-one metabolite formation after 60 mins by LC-MS analysis; assay type: ADME; conditions: 1 h
Outline: (§1)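 The 60-min samples from the human or mouse liver microsome incubations (10 µM compound, 0.5 mg/mL protein, NADPH regenerating system, 37 °C, pH 7.4) were run on LC-MS in SIM mode with dual ESI/APCI ionization. The method was calibrated to each component's retention time and mass, and the peak intensities of the parent and O-demethylated metabolites were measured.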

[2] = Drug metabolism in mouse liver microsomes assessed as CYP450 mediated-O-demethylated 7-hydroxy-2-[4-(trideuteriomethoxy)phenyl]-5H-pyrazolo[4,3-c]quinolin-3-one metabolite formation after 60 mins by LC-MS analysis; assay type: ADME; conditions: 1 h; outline: as §1
[3] = Drug metabolism in mouse liver microsomes assessed as CYP450 mediated-O-demethylated 2-(4-hydroxyphenyl)-7-methoxy-2H-pyrazolo[4,3-c]quinolin-3(5H)-one metabolite formation after 60 mins by LC-MS analysis; assay type: ADME; conditions: 1 h; outline: as §1
[4] = Drug metabolism in mouse liver microsomes assessed as CYP450 mediated-O-demethylated 7-hydroxy-2-(4-hydroxyphenyl)-2H-pyrazolo[4,3-c]quinolin-3(5H)-one metabolite formation after 60 mins by LC-MS analysis; assay type: ADME; conditions: 1 h; outline: as §1
[5] = test system: HepG2; experiment: Cytotoxicity against human HepG2 cells assessed as reduction in cell viability up to 400 uM after 48 hrs by CellTiter-Glo assay; assay type: cell-based; conditions: hepg2, 48 h
Outline: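 HEK293T and HepG2 cells grown in high-glucose DMEM with non-essential amino acids, 10 mM HEPES, penicillin/streptomycin and 10% heat-inactivated FBS. Cells were harvested with trypsin and plated; compound was pin-transferred 3 h later. Incubation was 48 h, then CellTiter-Glo luminescence was read. Controls were DMSO (negative) and a cytotoxic aminoketone (positive). Quadruplicates, three independent runs, normalized to controls, nonlinear regression.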

[6] = test system: Rattus norvegicus; experiment: Toxicity in Wistar rat assessed as grip strength by measuring peak force of pull necessary to overcome strength of animal's grip at 10 mg/kg, ip (reference value: 2.79 +/- 0.16 kg/kg); assay type: organism-based; conditions: in vivo
[7] = test system: Rattus norvegicus; experiment: Toxicity in Wistar rat assessed as open arm entries at 10 mg/kg, ip administered for 45 mins measured for 5 min by elevated plus maze apparatus method (reference value: 23.07 +/- 5.47%); assay type: organism-based; conditions: in vivo
[8] = test system: Rattus norvegicus; experiment: Toxicity in Wistar rat assessed as peripheral ring distance at 10 mg/kg, ip administered for 45 mins by cued water-maze method (reference value: 67.44 +/- 4.60%); assay type: organism-based; conditions: in vivo, 0.75 h
[9] = test system: Rattus norvegicus; experiment: Toxicity in Wistar rat assessed as average swim speed at 10 mg/kg, ip administered for 45 mins by cued water-maze apparatus method (reference value: 0.21 +/- 0.01 meter/s); assay type: organism-based; conditions: in vivo, 0.75 h
[10] = test system: Rattus norvegicus; experiment: Hyperlocomotor activity in Wistar rat assessed as total distance travelled at 10 mg/kg, ip after 60 mins; assay type: ADME, organism-based; conditions: in vivo, 1 h
[11] = test system: Brain; experiment: Fraction unbound in Wistar rat brain at 10 mg/kg, ip administered as single dose measured at 5 to 720 mins post dose by HPLC-MS/MS analysis; assay type: ADME, organism-based; conditions: in vivo
Outline: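 Free fraction in rat plasma and brain tissue was measured in vitro by rapid equilibrium dialysis. Exposure came from male Wistar rats (250-350 g) given a single 10 mg/kg IP dose, as a 5 mg/ml suspension in 85% water, 14% propylene glycol and 1% Tween 80. Three rats per time point (5–720 min); brain analysed by HPLC-MS/MS after solid-phase extraction.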

[12] = test system: Mus musculus; experiment: Neurotoxicity in Swiss Webster mouse assessed as induction of motor impairment at 55 mg/kg administered via oral gavage measured after 10 to 60 mins by rotarod method; assay type: toxicity, organism-based; conditions: in vivo
[13] = test system: Liver; experiment: Half life in human liver microsomes at 10 uM by LC-MS/MS analysis; assay type: ADME, microsome
Outline: (§2)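 Compound at 10 μM final was preincubated 5 min at 37 °C with NADPH regenerating system in phosphate buffer, pH 7.4. Human or mouse liver microsomes (0.5 mg/mL protein) were added to start the reaction. Samples were taken at 0 (no microsomes) and 10–60 min and measured by LC-MS/MS against an internal standard. Half-life = 0.693/k, with k the slope of ln peak-area ratio versus time. Three experiments, each in duplicate.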

[14] = test system: Liver; experiment: Half life in mouse liver microsomes at 10 uM by LC-MS/MS analysis; assay type: ADME, microsome; outline: as §2
[15] = molecular target: GABA-A receptor; alpha-1/beta-3/gamma-2 (Homo sapiens) (UniProt P14867+P18507+P28472); experiment: Positive allosteric modulation of GABA-A receptor alpha1beta3gamma2 (unknown origin) expressed in Xenopus laevis oocytes assessed as potentiation of EC3 GABA induced currents up to 1 uM at -60 mV holding potential by electrophysiological method relative to GABA; assay type: cell-based
Outline: (§3)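 Stage 5–6 defolliculated Xenopus oocytes were injected with 2.5 ng total mRNA per oocyte: α1, α2, α3 or α5 with β3 and γ2 at 1:1:5, and α4 or α6 with β3 and γ2 at 3:1:5. Oocytes were kept ≥36 h at 18 °C in NDE medium before recording. Compounds were co-applied with GABA titrated to EC3-5 for each oocyte. Curves were fitted with the Hill equation; mean ± SEM from ≥3 oocytes across two batches.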

[16] = molecular target: GABA A receptor alpha-4/beta-3/gamma-2 (Homo sapiens) (UniProt P18507+P28472+P48169); experiment: Positive allosteric modulation of GABA-A receptor alpha4beta3gamma2 (unknown origin) expressed in Xenopus laevis oocytes assessed as potentiation of EC3 GABA induced currents up to 1 uM at -60 mV holding potential by electrophysiological method relative to GABA; assay type: cell-based; outline: as §3
[17] = molecular target: GABA-A receptor; alpha-5/beta-3/gamma-2 (Homo sapiens) (UniProt P18507+P28472+P31644); experiment: Positive allosteric modulation of GABA-A receptor alpha5beta3gamma2 (unknown origin) expressed in Xenopus laevis oocytes assessed as potentiation of EC3 GABA induced currents up to 1 uM at -60 mV holding potential by electrophysiological method relative to GABA; assay type: cell-based; outline: as §3
[18] = molecular target: 5-hydroxytryptamine receptor 7 (Homo sapiens) (UniProt P34969); experiment: Displacement of [3H]-LSD from human recombinant 5HT7 receptor expressed in HEK293 cells at 10 uM after 60 to 90 mins by scintillation counting; assay type: cell-based
[19] = molecular target: Mu-type opioid receptor (Homo sapiens) (UniProt P35372); experiment: Displacement of [3H]-DAMGO from human recombinant MOR expressed in HEK293 cells at 10 uM after 60 to 90 mins by scintillation counting; assay type: cell-based
[20] = molecular target: D(1B) dopamine receptor (Homo sapiens) (UniProt P21918); experiment: Displacement of [3H]-[…] from human recombinant dopamine D5 receptor expressed in HEK293 cells at 10 uM after 60 to 90 mins by scintillation counting; assay type: cell-based
Outline: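 Primary single-concentration radioligand displacement screen run by the NIMH Psychoactive Drug Screening Program across a 46-target panel that includes hERG. The read-out is percent inhibition of specific radioligand binding. Any compound displacing more than 50% of radioligand went on to secondary binding assays to determine Ki.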

Chain of Mu-type opioid receptor (Homo sapiens) (P35372 whole entry): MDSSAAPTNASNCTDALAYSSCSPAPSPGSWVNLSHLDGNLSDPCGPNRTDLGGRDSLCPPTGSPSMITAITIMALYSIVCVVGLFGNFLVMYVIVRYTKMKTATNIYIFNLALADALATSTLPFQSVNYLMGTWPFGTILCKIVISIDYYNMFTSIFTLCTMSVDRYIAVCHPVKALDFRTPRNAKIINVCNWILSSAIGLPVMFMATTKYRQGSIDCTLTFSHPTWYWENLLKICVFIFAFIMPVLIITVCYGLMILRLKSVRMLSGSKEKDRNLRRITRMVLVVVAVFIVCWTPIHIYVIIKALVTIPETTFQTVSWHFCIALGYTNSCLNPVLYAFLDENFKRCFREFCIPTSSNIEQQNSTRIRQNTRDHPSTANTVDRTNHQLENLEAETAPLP
Chain of D(1B) dopamine receptor (Homo sapiens) (P21918 whole entry): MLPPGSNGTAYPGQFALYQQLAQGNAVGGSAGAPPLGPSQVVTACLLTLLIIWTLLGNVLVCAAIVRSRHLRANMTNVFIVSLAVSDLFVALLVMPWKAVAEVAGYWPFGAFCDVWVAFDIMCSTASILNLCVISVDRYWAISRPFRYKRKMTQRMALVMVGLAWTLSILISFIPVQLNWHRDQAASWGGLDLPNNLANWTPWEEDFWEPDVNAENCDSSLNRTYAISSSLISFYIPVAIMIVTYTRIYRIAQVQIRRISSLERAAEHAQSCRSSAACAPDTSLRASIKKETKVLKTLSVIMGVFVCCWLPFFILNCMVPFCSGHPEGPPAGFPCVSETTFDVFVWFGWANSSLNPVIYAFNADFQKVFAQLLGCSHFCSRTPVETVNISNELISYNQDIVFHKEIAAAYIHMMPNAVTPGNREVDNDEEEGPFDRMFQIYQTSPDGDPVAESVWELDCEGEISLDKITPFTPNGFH
Chain of 5-hydroxytryptamine receptor 7 (Homo sapiens) (P34969 whole entry): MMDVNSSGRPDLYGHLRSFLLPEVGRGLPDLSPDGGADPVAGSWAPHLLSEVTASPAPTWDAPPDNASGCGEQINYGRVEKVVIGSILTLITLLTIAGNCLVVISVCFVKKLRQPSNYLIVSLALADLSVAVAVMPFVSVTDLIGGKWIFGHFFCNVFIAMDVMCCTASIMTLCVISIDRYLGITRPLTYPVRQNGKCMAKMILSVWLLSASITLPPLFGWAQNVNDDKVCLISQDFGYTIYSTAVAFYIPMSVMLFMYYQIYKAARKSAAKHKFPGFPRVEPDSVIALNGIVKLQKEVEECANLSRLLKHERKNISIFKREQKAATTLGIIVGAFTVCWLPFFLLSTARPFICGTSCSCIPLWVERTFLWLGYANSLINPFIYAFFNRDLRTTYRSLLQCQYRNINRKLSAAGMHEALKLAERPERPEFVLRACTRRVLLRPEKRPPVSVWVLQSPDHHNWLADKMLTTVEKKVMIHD

Row | SMILES | Drug metabolism [1] | Drug metabolism [2] | Drug metabolism [3] | Drug metabolism [4] | Activity [5] | Activity [6] [kg/kg] | Activity [7] [%] | Activity [8] [%] | Activity [9] [meter/s] | Activity [10] | Fu [11] | Activity [12] | t1/2 [13] [h] | t1/2 [14] [h] | Activity [15] [%] | Activity [16] [%] | Activity [17] [%] | inhibition [18] | inhibition [19] | inhibition [20]
1 | [2H]C([2H])([2H])Oc1ccc(-n2nc3c4ccc(OC)cc4[nH]cc-3c2=O)cc1 | Metabolite_Detected | Metabolite_Detected | Metabolite_Detected | Metabolite_Detected | Non-Toxic | 2.67 | 22.36 | 67.2 | 0.2 | Toxic | 0.194 | Non-Toxic | – | – | – | – | – | – | – | –
2 | COc1ccc(-n2nc3c4ccc(OC)cc4[nH]cc-3c2=O)cc1 | – | – | – | – | – | – | – | – | – | – | – | – | 3.6 | 3.2 | < 0 | < 0 | < 0 | Active | Active | Active
